The entries come from a sample that favours hits as a whole.
DYRK1A inh: Dyrk1A (rat) kinase inhibition; Q63470; ADP-Glo luminescence, NFATc1 peptide; inhibition, % at 12.5 µM; 310,000 compounds, 0.43% hits; in the data active = inhibition above about 50%
GSK3 alpha inh: blocks human GSK-3 alpha kinase. P49840. ADP-Glo luminescence, 60 min. inhibition, % at 10 µM. 320,000 compounds, 0.1% hits;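 active = more than half of replicates show inhibition above 20%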;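 note: GST-tagged GSK-3 alpha with peptide substrate and 25 µM ATP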
Target sequence (P49840 whole entry, looked up): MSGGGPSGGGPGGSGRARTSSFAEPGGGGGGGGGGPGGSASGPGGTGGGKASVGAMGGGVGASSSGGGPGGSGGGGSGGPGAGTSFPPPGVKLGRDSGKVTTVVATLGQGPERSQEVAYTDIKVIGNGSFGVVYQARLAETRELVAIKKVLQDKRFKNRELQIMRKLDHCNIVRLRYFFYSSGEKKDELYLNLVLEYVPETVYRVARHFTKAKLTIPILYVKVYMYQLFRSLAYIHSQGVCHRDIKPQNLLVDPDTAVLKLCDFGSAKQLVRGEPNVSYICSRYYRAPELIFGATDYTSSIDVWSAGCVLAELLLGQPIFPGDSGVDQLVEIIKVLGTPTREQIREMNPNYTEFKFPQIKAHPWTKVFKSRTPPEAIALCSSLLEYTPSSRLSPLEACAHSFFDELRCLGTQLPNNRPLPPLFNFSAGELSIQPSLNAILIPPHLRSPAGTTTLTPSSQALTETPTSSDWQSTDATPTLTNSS
GSK3B inh: human GSK3beta kinase inhibition; 300,000 compounds, 0.038% hits; GST-GSK3beta kinase, ADP-Glo luminescence, 60 min; stronger effect = lower value; activity score (negative = inhibition), % at 10 µM; P49841;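 active = more than half of replicate wells score below -50%, meaning over 50% inhibition versus plate controls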
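Test system: GST-tagged human GSK3beta kinase, cell-free; evaluation: activity score scaled between in-plate DMSO and GW8510 controls; measured by: ADP-Glo luminescence; incubation: 60 min reaction, RT; benchmarks: DMSO and 20 µM GW8510; reagent: peptide substrate plus 25 µM ATP (final); medium: Tris/MgCl2 kinase buffer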
STK33 kinase inh: inhibitors of human STK33 kinase; inhibition, % at 10 µM; 320,000 compounds, 0.073% hits; purified STK33, MBP phosphorylation, ADP-Glo luminescence;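 active = inhibition at or above 25%, using the most active replicate where run in duplicate; inactive = inhibition below 25%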
ADP-Glo artifact: interferes with ADP-Glo luciferase readout without Dyrk1A | ADP-Glo luciferase artifact assay, no Dyrk1A, luminescence | AC50, µM (highest dose often 12 µM) | 1,300 tested, under 10 active | shares compounds with DYRK1A inh | AID 588348;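 active = fitted half-maximal dose AC50 no more than ten times the top valid tested dose, with luminescence dropping as dose rises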
Large screens that a line does not name were inactive (follow-up assays come after a bar, where shown).

CC(NCc1ccc(F)cc1)C(=O)NC1CCCCC1 (stereo unspecified)	none
CC(C)(C)c1ccc(S(=O)(=O)N2CCC(CO)(CC3CCCCO3)CC2)cc1 (stereo unspecified)	none
COc1ccc(C(=O)N2CCN(c3c(C)cccc3C)CC2)cc1OC	DYRK1A inh 58.5 (no result: GSK3 alpha inh) | ADP-Glo artifact inactive
O=C(c1ccc(Cl)c(Cl)c1)N1CCC(=O)N(C(COCc2cccc(C(F)(F)F)c2)Cc2ccccc2)CC1 (stereo unspecified)	DYRK1A inh 53.1 | ADP-Glo artifact inactive
COc1ccc(C(C(=O)NC2CCCCC2)N(C(=O)CCl)c2cccc(Cl)c2)cc1 (stereo unspecified)	none
Cc1ccnc(NC(=O)c2cccc(S(=O)(=O)N3CCN(c4ccccc4)CC3)c2)c1	DYRK1A inh 60.2 | ADP-Glo artifact inactive
COc1ccc2c(c1)c(=O)oc1c(C)c(OCc3ccc(C(=O)O)cc3)ccc12	none
COc1ccccc1CNS(=O)(=O)c1cc(C(=O)N(C)Cc2cccnc2)c(Cl)cc1Cl	none (no result: GSK3 alpha inh, GSK3B inh, STK33 kinase inh)
CCCCNc1nc(N)nc(-c2cc(Cl)ccc2O)n1	none
O=C(CCSc1nnc2scc(-c3ccccc3)n12)NCc1ccc2c(c1)OCO2	none
CC12CCC(C(=O)Nc3nccs3)(OC1=O)C2(C)C (stereo unspecified)	none
CN1CCc2cc3c(c4c2[C@H]1[C@H](O)c1ccccc1-4)OCO3	DYRK1A inh 82.3 | ADP-Glo artifact inactive
Cc1cc(NCCCn2ccnc2)n2ncc(-c3ccc(Cl)cc3)c2n1	DYRK1A inh 56.5 | ADP-Glo artifact inactive
CCN1C=CC(=C2C(=O)c3ccccc3C2=O)C=C1	DYRK1A inh 57.5, STK33 kinase inh 28.5 | ADP-Glo artifact inactive
COc1cccc(CN(C)C(=O)COc2cccc3c2OC(C)(C)C3)c1OC	none (no result: GSK3 alpha inh, GSK3B inh, STK33 kinase inh)
O=C(Nc1ccc2ccccc2n1)c1ccccc1Br	none (no result: GSK3B inh)
CC(C)c1nc2cc(C(=O)NC(c3cccnc3)C(F)(F)F)ccc2o1 (stereo unspecified)	none
O=C(O)/C=C/c1ccc2noc(-c3ccccc3)c2c1	DYRK1A inh 69.7 | ADP-Glo artifact inactive
O=C(COC(=O)c1ccc[n+]([O-])c1)Nc1c(Br)cc([N+](=O)[O-])cc1Br	none (no result: DYRK1A inh)
COc1cc(-c2noc(CCCC(=O)NC3CCCCC3)n2)cc(OC)c1OC	none (no result: GSK3 alpha inh, STK33 kinase inh)
COc1ccc(C(=O)NNC(=O)CN(C)S(=O)(=O)c2ccc(Cl)cc2)c(OC)c1OC	none
COc1ccc2c(c1)C(=O)N1[C@H]3c4cc(C)ccc4OC[C@@H]3[C@H](c3ccccc3)[C@]1(C)C(=O)N2	DYRK1A inh 54.9 (no result: GSK3B inh) | ADP-Glo artifact inactive
COc1ccc(NC(=O)CN2C(=O)COc3ccc(S(=O)(=O)N4CCCCCC4)cc32)cc1	none
O=[N+]([O-])c1ccc(-c2nc3ccc([N+](=O)[O-])cc3[nH]2)cc1	none
Cc1ccn2cc(-c3ccc(NC(=O)c4ccco4)cc3)nc2c1	none
Cc1ccccc1NC(=O)c1ccc(Cl)c(NC(=O)c2ccncc2)c1	none
NS(=O)(=O)c1ccc(-c2ccc(/C=C3\NC(=S)NC3=O)o2)cc1	DYRK1A inh 74.9 | ADP-Glo artifact inactive
Cc1ccc(-c2nn[nH]n2)cc1Cl	DYRK1A inh 53.2 | ADP-Glo artifact inactive
Cc1ccc2c(c1)N(CC(=O)NCCCN1CCCCC1)C(=O)CO2	none
CCCc1c(C(=O)N/N=C/c2cccc(OCc3ccc(F)cc3)c2)nnn1-c1nonc1N	none
CC1(C)Nc2ccc(O)cc2-c2c1ssc2=S	DYRK1A inh 52.1 | ADP-Glo artifact inactive
O=C(COc1ccccc1)Nc1cccc(-c2cn3cccnc3n2)c1	DYRK1A inh 53.9 | ADP-Glo artifact inactive
Cc1cccc(CNc2ncnc3ccc(-c4ccc5c(c4)OCO5)cc23)c1	DYRK1A inh 50.8 (no result: GSK3B inh) | ADP-Glo artifact inactive
CN(C)S(=O)(=O)c1ccc(Cl)c(C(=O)Nc2cccc3ncccc23)c1	DYRK1A inh 85.2 (no result: GSK3B inh) | ADP-Glo artifact inactive
CC(C)Cn1nc(NC(=O)c2cccs2)c2cc3ccccc3nc21	none
Cc1cc(NS(C)(=O)=O)c(=O)n(Cc2cccc(F)c2)c1	none (no result: GSK3 alpha inh, STK33 kinase inh)
COc1ccc(C(C)NC(=O)Nc2ccc(C(C)=O)cc2)cc1OC (stereo unspecified)	none
COc1ccc2c(c1)OC[C@H]1[C@H]2N2C(=O)CN(CC3CCCO3)C(=O)[C@@]2(C)[C@H]1c1ccccc1 (stereo partly specified)	DYRK1A inh 50.2 (no result: GSK3B inh) | ADP-Glo artifact inactive
O=C(CCNC(=O)c1ccc(Br)cc1)NC1CCCc2ccccc21 (stereo unspecified)	none
c1ccc(-c2csc3nnc(SCc4ccc5c(c4)OCO5)n23)cc1	DYRK1A inh 57.9 | ADP-Glo artifact inactive
CCc1ccc(/C=C2\SC(N3CCCC3)=NC2=O)cc1	none (no result: DYRK1A inh)
COc1ccc(NC(=O)N(C)C[C@H]2Oc3ccc(NC(=O)CCN4CCOCC4)cc3C(=O)N([C@H](C)CO)C[C@@H]2C)cc1	DYRK1A inh 55.5 (no result: GSK3B inh) | ADP-Glo artifact inactive
COc1ccc2nc3c(cc2c1)c(NC(=O)c1cccs1)nn3CC(C)C	DYRK1A inh 89.4, GSK3 alpha inh 72.6, GSK3B inh -92.0 | ADP-Glo artifact inactive
CCCN(CCC)CCNC(=O)c1cc2c(=O)n(C)c3ccccc3c2n1C	DYRK1A inh 70.0 | ADP-Glo artifact inactive
Cc1ccc(S(=O)(=O)N(CC(=O)Nc2ccccc2C(=O)O)c2ccccc2)cc1	none
CC(C)NC(=O)CSc1nc2sccc2c(=O)n1-c1ccccc1	none
CCOC(=O)c1c(NC(=O)COC(=O)c2ccccc2NC)sc(C(=O)N(C)C)c1C	none
CC(C)C[C@H]1COCCS(=O)(=O)N1Cc1ccc(Cl)c(Cl)c1	DYRK1A inh 50.7 | ADP-Glo artifact inactive
COc1cc(N2CN=c3s/c(=C\c4ccccn4)c(=O)n3C2)cc(OC)c1OC	DYRK1A inh 53.2 | ADP-Glo artifact inactive
O=C(Nc1ccc2ccccc2n1)c1ccccc1	DYRK1A inh 51.1 | ADP-Glo artifact inactive
O=c1c(O)c(-c2cc(O)c(O)c(O)c2)oc2cc(O)cc(O)c12	DYRK1A inh 89.6, GSK3 alpha inh 61.6, STK33 kinase inh 37.3 (no result: GSK3B inh) | ADP-Glo artifact inactive
O=c1cc(-c2ccccc2)c2c(O)cc(O)cc2o1	DYRK1A inh 61.4, GSK3 alpha inh 71.9, GSK3B inh -58.1 | ADP-Glo artifact inactive
c1cnc2ncc3sccc3c2c1	DYRK1A inh 59.2 | ADP-Glo artifact inactive
O=c1c2ccccc2nnn1CSc1nnc(-c2ccc3c(c2)OCO3)o1	DYRK1A inh 55.8 | ADP-Glo artifact inactive
COc1ccccc1N=c1oc2cc(O)ccc2cc1C(N)=O	DYRK1A inh 92.8, GSK3 alpha inh 61.0, STK33 kinase inh 36.8 | ADP-Glo artifact inactive
CCN(CC)c1ccc(/C=C2\C(=O)c3ccc(C(=O)O)cc3C2=O)cc1	DYRK1A inh 60.8, STK33 kinase inh 60.8 (no result: GSK3B inh) | ADP-Glo artifact inactive
N#CCC(N)=C(C#N)C#N	DYRK1A inh 68.6 | ADP-Glo artifact inactive
Cc1ccc(C(=O)Nc2ccc3ccccc3n2)cc1	none
O=C1NC(=O)/C(=C\c2ccc(O)cc2O)S1	DYRK1A inh 84.8, STK33 kinase inh 35.5 | ADP-Glo artifact inactive
CCOc1ccc(NC(=O)c2cccc(OC(=S)N3CCC(C)CC3)c2)cc1	none
CCCC(=O)Nc1nc(-c2ccc3c(c2)OCCO3)cs1	DYRK1A inh 54.6 (no result: GSK3B inh) | ADP-Glo artifact inactive
O=C(CNC(=O)c1ccc(F)cc1)N/N=C/c1cccnc1	none
c1csc(CNc2ncnc3ccc(-c4ccoc4)cc23)c1	DYRK1A inh 74.0 (no result: GSK3B inh) | ADP-Glo artifact inactive

Screening data: PubChem, Broad Institute
